Experimental data taken from ChEMBL document CHEMBL3621120, “Discovery of ((4-(5-(Cyclopropylcarbamoyl)-2-methylphenylamino)-5-methylpyrrolo[1,2-f][1,2,4]triazine-6-carbonyl)(propyl)carbamoyloxy)methyl-2-(4-(phosphonooxy)phenyl)acetate (BMS-751324), a Clinical Prodrug of p38α MAP Kinase Inhibitor” (J Med Chem, 2015).
Values after ≈ are worked out from the molar mass of the structure shown.

Legend:
[1] = target: T1, Alkaline phosphatase, placental type (Homo sapiens, UniProt P05187); assay: Stability assessed as human placental ALP-mediated drug degradation by measuring compound remaining level in pH 7.5 tris buffer at 10 uM incubated for 0.5 hrs in presence of HALT phosphatase inhibitor cocktail by LC/MS/MS method; assay type: ADME; conditions: pH 7.5, with HALT phosphatase inhibitor cocktail, read-out: Stability
T1 sequence (P05187 whole entry): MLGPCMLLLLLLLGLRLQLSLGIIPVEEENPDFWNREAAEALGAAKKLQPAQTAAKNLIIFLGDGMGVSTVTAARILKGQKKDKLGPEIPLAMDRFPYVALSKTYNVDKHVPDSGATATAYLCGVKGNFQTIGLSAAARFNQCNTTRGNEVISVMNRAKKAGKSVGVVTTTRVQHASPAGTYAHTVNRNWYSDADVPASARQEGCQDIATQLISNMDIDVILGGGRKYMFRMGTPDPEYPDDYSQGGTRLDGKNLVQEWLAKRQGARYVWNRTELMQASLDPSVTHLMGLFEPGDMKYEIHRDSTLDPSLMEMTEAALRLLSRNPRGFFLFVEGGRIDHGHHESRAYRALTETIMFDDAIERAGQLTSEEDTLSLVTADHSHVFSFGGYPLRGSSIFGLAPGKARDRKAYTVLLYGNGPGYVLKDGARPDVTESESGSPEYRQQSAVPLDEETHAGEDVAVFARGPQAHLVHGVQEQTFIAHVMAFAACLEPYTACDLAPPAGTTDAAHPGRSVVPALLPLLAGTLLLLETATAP
Outline: (§1)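 Human placental alkaline phosphatase (1 unit/mL) incubated with compound at 10 µM in 89 mM tris buffer, pH 7.5, 37 °C; reactions in triplicate started by compound addition, sampled at 0, 15, 30, 60 min. For inhibition, HALT phosphatase inhibitor cocktail (100x dilution) added before compound. Samples quenched into EDTA, acetonitrile added, centrifuged, remaining compound measured by LC/MS/MS.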

[2] = system: Cynomolgus monkey; assay: AUC in cynomolgus monkey assessed as plasma BMS-582949 level at 10 mg/kg, po dose equivalent to BMS-582949 after 24 hrs by LC/MS/MS method; assay type: ADME, organism-based, Macaca fascicularis; parameters: time < 24 hr, dose 10 mg/kg, route oral; conditions: in vivo
Outline: (§2)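 Three overnight-fasted male cynomolgus monkeys (4.2-5.2 kg) given prodrug by oral gavage at 10 or 30 mg/kg, 5 mL/kg methocel suspension, one-week washout between doses. Femoral artery blood pre-dose and 0.25-24 h post-dose; plasma (centrifuged 4 °C) stored -20 °C and analysed by LC/MS/MS for parent.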

[3] = target: T2, Liver carboxylesterase (Sus scrofa, UniProt Q29550); assay: Stability assessed as porcine liver esterase-mediated drug degradation by measuring compound remaining level in pH 7.4 potassium phosphate buffer at 10 uM incubated for 1 hr by LC/MS/MS; assay type: ADME, tissue-based; conditions: pig, read-out: Stability
T2 sequence (Q29550 whole entry): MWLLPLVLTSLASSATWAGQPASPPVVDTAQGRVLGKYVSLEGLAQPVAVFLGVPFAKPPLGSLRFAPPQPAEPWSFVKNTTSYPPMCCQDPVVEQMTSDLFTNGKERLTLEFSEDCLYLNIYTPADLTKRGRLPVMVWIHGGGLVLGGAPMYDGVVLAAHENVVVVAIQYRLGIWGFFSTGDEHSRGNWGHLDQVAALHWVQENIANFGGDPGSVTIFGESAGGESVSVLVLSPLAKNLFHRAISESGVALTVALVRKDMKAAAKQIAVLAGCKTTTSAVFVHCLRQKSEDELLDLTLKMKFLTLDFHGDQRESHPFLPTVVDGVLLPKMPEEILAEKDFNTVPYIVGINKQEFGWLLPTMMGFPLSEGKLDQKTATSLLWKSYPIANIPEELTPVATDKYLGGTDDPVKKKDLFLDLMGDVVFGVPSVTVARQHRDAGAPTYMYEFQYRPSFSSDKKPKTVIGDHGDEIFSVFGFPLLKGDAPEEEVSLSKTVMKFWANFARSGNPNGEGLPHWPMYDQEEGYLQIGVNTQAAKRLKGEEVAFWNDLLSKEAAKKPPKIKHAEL
Outline: (§3)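 Porcine liver esterase with substrate at 10 µM in 89 mM potassium phosphate pH 7.4, 37 °C. Reaction started by adding compound. Aliquots taken at 0, 15, 30 and 60 min and quenched with acetonitrile. After centrifugation at 4 °C, percent remaining quantified by LC/MS/MS.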

[4] = system: Rattus norvegicus; assay: AUC in Sprague-Dawley rat assessed as plasma BMS-582949 level at 1 mg/kg, po dose equivalent to BMS-582949 after 24 hrs by LC/MS/MS method; assay type: ADME, organism-based; parameters: time < 24 hr, dose 1 mg/kg, route oral; conditions: in vivo
[5] = Solubility of the compound in pH 1.2 solution at room temperature; assay type: physicochemical
[6] = system: Rattus norvegicus; assay: Bioavailability in Sprague-Dawley rat assessed as plasma BMS-582949 level at 1 mg/kg, po dose equivalent to BMS-582949 after 24 hrs by LC/MS/MS method; assay type: ADME, organism-based; conditions: in vivo
[7] = target: T1, Alkaline phosphatase, placental type; assay: Stability assessed as human placental ALP-mediated drug degradation by measuring compound remaining level in pH 7.5 tris buffer at 10 uM incubated for 0.5 hrs by LC/MS/MS method; assay type: ADME; conditions: read-out: Stability; outline: as §1
[8] = Solubility of the compound in pH 6.7 solution at room temperature; assay type: physicochemical
[9] = system: Rattus norvegicus; assay: Bioavailability in Sprague-Dawley rat assessed as plasma BMS-582949 level at 100 mg/kg, po dose equivalent to BMS-582949 after 24 hrs by LC/MS/MS method; assay type: ADME, organism-based; conditions: in vivo
[10] = system: Caco-2; assay: Drug level in apical side of human Caco2 cells incubated at 37 degC for 2 hrs; assay type: ADME, cell-based; conditions: caco-2, 2 h
Outline: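 Compounds loaded on apical side of Caco-2 monolayers and incubated at 37 °C for 2 h; prodrug, intermediate and parent measured on apical and basal sides.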

[11] = system: Rattus norvegicus; assay: AUC in Sprague-Dawley rat assessed as plasma BMS-582949 level at 100 mg/kg, po dose equivalent to BMS-582949 after 24 hrs by LC/MS/MS method; assay type: ADME, organism-based; parameters: time < 24 hr, dose 100 mg/kg, route oral; conditions: in vivo
[12] = system: Rattus norvegicus; assay: Inhibition of paw swelling in Lewis rat adjuvant arthritis model assessed as reduction in hind paw volume at 1 mg/kg, po bid dose equivalent to BMS-582949 beginning on day 11 post adjuvant challenge by volume displacement plethysmometry method relative to control; assay type: functional; conditions: 264 h
Outline: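 Male Lewis rats given complete Freund's adjuvant on day 1; from day 11 compounds dosed orally BID in 0.5 mL vehicle (prodrug as aqueous suspension in 0.75% Methocel, 0.1% Tween 80; parent in PEG 300). Paw volume measured 3 times per week for rest of study; paw swelling inhibition reported.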

[13] = system: Rattus norvegicus; assay: Cmax in Sprague-Dawley rat assessed as plasma BMS-582949 level at 10 mg/kg, po dose equivalent to BMS-582949 after 24 hrs by LC/MS/MS method; assay type: ADME, organism-based; parameters: dose 10 mg/kg, route oral; conditions: in vivo
[14] = Stability in pH 7.4 solution assessed as half-life at 37 degC; assay type: physicochemical
[15] = target: T1, Alkaline phosphatase, placental type; assay: Stability assessed as human placental ALP-mediated drug degradation by measuring compound remaining level in pH 7.5 tris buffer at 10 uM incubated for 1 hr in presence of HALT phosphatase inhibitor cocktail by LC/MS/MS method; assay type: ADME; conditions: pH 7.5, with HALT phosphatase inhibitor cocktail
Outline: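 Human placental ALP (1 unit/mL) with HALT phosphatase inhibitor cocktail at 100x dilution, added before the test compound (10 µM). Buffer 89 mM tris pH 7.5, 37 °C, triplicate. Sampled at 0, 15, 30 and 60 min, quenched with EDTA and acetonitrile, centrifuged, and percent remaining determined by LC/MS/MS.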

[16] = system: Cynomolgus monkey; assay: Cmax in cynomolgus monkey assessed as plasma BMS-582949 level at 10 mg/kg, po dose equivalent to BMS-582949 after 24 hrs by LC/MS/MS method; assay type: ADME, organism-based, Macaca fascicularis; parameters: dose 10 mg/kg, route oral; conditions: in vivo; outline: as §2
[17] = target: T2, Liver carboxylesterase; assay: Stability assessed as porcine liver esterase-mediated drug degradation by measuring compound remaining level in pH 7.4 potassium phosphate buffer at 10 uM incubated for 0.5 hrs by LC/MS/MS; assay type: ADME, tissue-based; conditions: pig, read-out: Stability; outline: as §3
[18] = system: Cynomolgus monkey; assay: Cmax in cynomolgus monkey assessed as plasma BMS-582949 level at 30 mg/kg, po dose equivalent to BMS-582949 after 24 hrs by LC/MS/MS method; assay type: ADME, organism-based, Macaca fascicularis; parameters: dose 30 mg/kg, route oral; conditions: in vivo; outline: as §2
[19] = system: Rattus norvegicus; assay: AUC in Sprague-Dawley rat assessed as plasma BMS-582949 level at 10 mg/kg, po dose equivalent to BMS-582949 after 24 hrs by LC/MS/MS method; assay type: ADME, organism-based; parameters: time < 24 hr, dose 10 mg/kg, route oral; conditions: in vivo
[20] = Stability in pH 1.1 solution assessed as half-life at 37 degC; assay type: physicochemical

remaining at 0.5 h, 10 µM [1]: 94% | AUC [2]: 24 µM·h | remaining at 1 h, 10 µM [3]: 100% | AUC [4]: 3.1 µM·h | solubility [5]: 0.1 mg/mL (≈ 144 µM) | F [6]: 41% | remaining at 0.5 h, 10 µM [7]: 11.1% | solubility [8]: 3.03 mg/mL (≈ 4360 µM) | F [9]: 115% | Drug uptake [10]: Active | AUC [11]: 875 µM·h | Cmax [13]: 18 µM | half-life [14]: 37 h | remaining at 1 h, 10 µM [15]: 64.5% | Cmax [16]: 12 µM | remaining at 0.5 h, 10 µM [17]: 100% | Cmax [18]: 29 µM | AUC [19]: 78 µM·h | half-life [20]: 21 h
SMILES: CCCN(C(=O)OCOC(=O)Cc1ccc(OP(=O)(O)O)cc1)C(=O)c1cn2ncnc(Nc3cc(C(=O)NC4CC4)ccc3C)c2c1C
inhibition in vivo at 1 mg/kg [12]: 39%
